Our source for the CC50 and EC50 values is ChEMBL document CHEMBL1134356, “Correlation of anti-HIV activity with anion spacing in a series of cosalane analogues with extended polycarboxylate pharmacophores” (J Med Chem, 2001).

Each structure is given as a SMILES string.

Experiment [1] relates to MT4. In words: 50% cell death in uninfected MT-4 cells was determined using MTS cytoprotection assay. The experiment is classed as functional. As to conditions: Homo sapiens, in the assay text read “MTT cytoprotection assay” for “MTS cytoprotection assay”. The gist of the method: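 MT-4 cells at 6 × 10^5 cells/mL, infected with HIV-1 IIIB or HIV-2 ROD at 100–300 CCID50, or mock-infected. Serial 5-fold compound dilutions, triplicate wells. After 5 days, viability read by MTT reduction at 540 and 690 nm, median OD of three wells. CC50 is 50% drop in OD540 of mock-infected cells; EC50 is 50% protection from viral cytopathic effect.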
On the technique in general: Tetrazolium assays rely on reduction of a dye to a coloured formazan, in cell work by metabolically active cells.

A short description of experiment [2]: In vitro inhibition of cytopathic effect was determined against HIV-1 RF in CEM-SS cells using MTS cytoprotection assay. The experiment is classed as functional, cell-based. The method, boiled down:
(§1)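 CEM-SS cells from exponential culture, 5 × 10^3 per well, mixed with pretitered HIV-1 RF and serially diluted compound. Incubated 6 days at 37 °C, 5% CO2. MTS added, colour developed overnight at 37 °C, read at 490 nm, expressed as percent of uninfected drug-free control. EC50 is 50% protection from cytopathic effect; CC50 is 50% death of uninfected cells. Triplicates on each of two sister plates, plate values averaged.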
(Protection from cytopathic effect is a common read-out in antiviral testing.)

In a further experiment the test system is CEM-SS. In words: 50% cell death in uninfected CEM-SS cells was determined using MTS cytoprotection assay. The experiment is classed as functional. Particulars: Homo sapiens. The method, boiled down:
as §1

A short description of experiment [3]: In vitro inhibition of cytopathic effect was determined against HIV-1 IIIB in MT-4 cells using MTT cytoprotection assay. As to conditions: MT4.
Experiment [4] has as its system MT4. The experiment is described as above. Particulars: Homo sapiens.

Regarding `CC(C)CCCC(C)[C@H]1CC[C@H]2[C@@H]3CCC4C[C@@H](CCC=C(c5cc(Cl)c(OCc6cccc(C(=O)O)c6)c(C(=O)O)c5)c5cc(Cl)c(OCc6cccc(C(=O)O)c6)c(C(=O)O)c5)CC[C@]4(C)[C@H]3CC[C@]12C` (some centres undefined), it took 76 µM to reach half-maximal cytotoxicity in the experiment with MT4 [1] (CC50).

For `CC(C)CCCC(C)[C@H]1CC[C@H]2[C@@H]3CCC4C[C@@H](CCC=C(c5cc(Cl)c(O)c(C(=O)N[C@@H](Cc6ccccc6)C(=O)O)c5)c5cc(Cl)c(O)c(C(=O)N[C@@H](Cc6ccccc6)C(=O)O)c5)CC[C@]4(C)[C@H]3CC[C@]12C` (some centres undefined), the EC50 (in general, the concentration needed to bring the measured effect to its halfway point) was > 200 µM in experiment [2] and > 62 µM in experiment [3]. Further, the CC50 (as a rule, the concentration giving 50% cytotoxicity) in the experiment on MT4 [1] is 62 µM; with CEM-SS, > 200 µM.

As to `CC(C)CCCC(C)[C@H]1CC[C@H]2[C@@H]3CCC4C[C@@H](CCCC(c5cc(Cl)c(OCc6ccc(C(=O)O)cc6)c(C(=O)O)c5)c5cc(Cl)c(OCc6ccc(C(=O)O)cc6)c(C(=O)O)c5)CC[C@]4(C)[C@H]3CC[C@]12C` (some centres undefined), the EC50 is 4.8 µM in experiment [2] and 5.1 µM in experiment [3]. The values for the CC50 in the experiment with MT4 [1] and with CEM-SS were > 125 µM and > 200 µM, respectively.

Molecule `CC(C)CCCC(C)[C@H]1CC[C@H]2[C@@H]3CCC4C[C@@H](CCC=C(c5cc(Cl)c(OCc6ccc(C(=O)O)cc6)c(C(=O)O)c5)c5cc(Cl)c(OCc6ccc(C(=O)O)cc6)c(C(=O)O)c5)CC[C@]4(C)[C@H]3CC[C@]12C` (some centres undefined) registered a half-maximal effective concentration (EC50) in experiment [2] of 0.5 µM. This molecule showed a CC50 in the experiment on MT4 [1] of 89 µM.

For the molecule `CC(C)CCCC(C)[C@H]1CC[C@H]2[C@@H]3CCC4C[C@@H](CCC=C(c5cc(Cl)c(OCc6ccccc6C(=O)O)c(C(=O)O)c5)c5cc(Cl)c(OCc6ccccc6C(=O)O)c(C(=O)O)c5)CC[C@]4(C)[C@H]3CC[C@]12C` (some centres undefined), the EC50 in experiment [2] is 39.8 µM; in experiment [3], > 37 µM.

For the molecule `CC(C)CCCC(C)[C@H]1CC[C@H]2[C@@H]3CCC4C[C@@H](CCC=C(c5cc(Cl)c(O)c(C(=O)NCCC(=O)O)c5)c5cc(Cl)c(O)c(C(=O)NCCC(=O)O)c5)CC[C@]4(C)[C@H]3CC[C@]12C` (some centres undefined), the CC50 was > 125 µM with MT4 [1] and > 200 µM in the experiment with CEM-SS. The same molecule gave an EC50 in experiment [3] of 73.8 µM.

Regarding `CC(C)CCCC(C)[C@H]1CC[C@H]2[C@@H]3CCC4C[C@@H](CCCC(c5cc(Cl)c(O)c(C(=O)N[C@@H](CCC(=O)O)C(=O)O)c5)c5cc(Cl)c(O)c(C(=O)N[C@@H](CCC(=O)O)C(=O)O)c5)CC[C@]4(C)[C@H]3CC[C@]12C` (some centres undefined), the cytotoxic concentration (CC50) with MT4 [1] was > 125 µM; in the experiment on CEM-SS it was 34 µM. Further, in experiment [3], it took 10.3 µM to reach a half-maximal effect (EC50).

As for `CC(C)CCCC(C)[C@H]1CC[C@H]2[C@@H]3CCC4C[C@@H](CCC=C(c5cc(Cl)c(O)c(C(=O)N[C@@H](CC(C)C)C(=O)O)c5)c5cc(Cl)c(O)c(C(=O)N[C@@H](CC(C)C)C(=O)O)c5)CC[C@]4(C)[C@H]3CC[C@]12C` (some centres undefined), the half-maximal effective concentration (EC50) was 40 µM in experiment [2] and 63.4 µM in experiment [3]. Moreover, the values for the CC50 in the experiment on MT4 [1] and with CEM-SS were > 125 µM and > 200 µM, respectively.

In the case of `CC(C)CCCC(C)[C@H]1CC[C@H]2[C@@H]3CCC4C[C@@H](CCC=C(c5cc(Cl)c(OCc6ccc(-c7cccc(C(=O)O)c7)cc6)c(C(=O)O)c5)c5cc(Cl)c(OCc6ccc(-c7cccc(C(=O)O)c7)cc6)c(C(=O)O)c5)CC[C@]4(C)[C@H]3CC[C@]12C` (some centres undefined), the values for the EC50 in experiment [2] and in experiment [3] were 6.1 µM and 12 µM, respectively. The molecule further displayed a CC50 in the experiment on MT4 [1] of 79 µM.

For the molecule `CC(C)CCCC(C)[C@H]1CC[C@H]2[C@@H]3CCC4C[C@@H](CCC=C(c5cc(Cl)c(O)c(C(=O)N[C@@H](CC(=O)O)C(=O)O)c5)c5cc(Cl)c(O)c(C(=O)N[C@@H](CC(=O)O)C(=O)O)c5)CC[C@]4(C)[C@H]3CC[C@]12C` (some centres undefined), the CC50 is > 125 µM in the experiment with MT4 [1] and 90 µM with CEM-SS.

Consider `CC(C)CCCC(C)[C@H]1CC[C@H]2[C@@H]3CCC4C[C@@H](CCCC(c5cc(Cl)c(O)c(C(=O)NCC(=O)O)c5)c5cc(Cl)c(O)c(C(=O)NCC(=O)O)c5)CC[C@]4(C)[C@H]3CC[C@]12C` (some centres undefined), for which the CC50 in the experiment with MT4 [1] was > 125 µM; in the experiment with CEM-SS, > 200 µM. In addition, in experiment [3], the EC50 was 39.4 µM.

As to `CC(C)CCCC(C)[C@H]1CC[C@H]2[C@@H]3CCC4C[C@@H](CCC=C(c5cc(Cl)c(OCc6ccc(-c7ccccc7C(=O)O)cc6)c(C(=O)O)c5)c5cc(Cl)c(OCc6ccc(-c7ccccc7C(=O)O)cc6)c(C(=O)O)c5)CC[C@]4(C)[C@H]3CC[C@]12C` (some centres undefined), the EC50 was found to be 5.2 µM in experiment [2] and 10.1 µM in experiment [3].

Regarding `CC(C)CCCC(C)[C@H]1CC[C@H]2[C@@H]3CCC4C[C@@H](CCC=C(c5cc(Cl)c(O)c(C(=O)O)c5)c5cc(Cl)c(O)c(C(=O)O)c5)CC[C@]4(C)[C@H]3CC[C@]12C` (some centres undefined), the EC50 in experiment [2] was found to be 5.1 µM; in experiment [3], 3 µM. Also, the CC50 with MT4 [1] is > 125 µM.

Regarding `COc1ccc(C(=O)Nc2cc(C(=CCC[C@H]3CC[C@@]4(C)C(CC[C@H]5[C@@H]6CC[C@H](C(C)CCCC(C)C)[C@@]6(C)CC[C@@H]54)C3)c3cc(NC(=O)c4ccc(OC)c(C(=O)O)c4)c(OC)c(C(=O)O)c3)cc(C(=O)O)c2OC)cc1C(=O)O` (some centres undefined), the EC50 in experiment [2] amounted to 28.6 µM; in experiment [3], 8.4 µM. Also, the CC50 with MT4 [1] is 81 µM; in the experiment with CEM-SS it was 47 µM.

Take `CC(C)CCCC(C)[C@H]1CC[C@H]2[C@@H]3CCC4C[C@@H](CCC=C(c5cc(Cl)c(OCc6ccc(CC(=O)O)cc6)c(C(=O)O)c5)c5cc(Cl)c(OCc6ccc(CC(=O)O)cc6)c(C(=O)O)c5)CC[C@]4(C)[C@H]3CC[C@]12C` (some centres undefined): the EC50 in experiment [2] was found to be 1.8 µM; in experiment [3], 4.1 µM.

Consider `CC(C)CCCC(C)[C@H]1CC[C@H]2[C@@H]3CCC4C[C@@H](CCC=C(c5cc(Cl)c(OCc6ccc(-c7ccc(C(=O)O)cc7)cc6)c(C(=O)O)c5)c5cc(Cl)c(OCc6ccc(-c7ccc(C(=O)O)cc7)cc6)c(C(=O)O)c5)CC[C@]4(C)[C@H]3CC[C@]12C` (some centres undefined), for which the EC50 in experiment [2] and in experiment [3] was > 100 µM in each case. In the experiment with MT4 [1], this molecule came in with a 50% cytotoxic concentration (CC50) of 100 µM.

With `CC(C)CCCC(C)[C@H]1CC[C@H]2[C@@H]3CCC4C[C@@H](CCC=C(c5cc(Cl)c(O)c(C(=O)NCC(=O)OC(C)(C)C)c5)c5cc(Cl)c(O)c(C(=O)NCC(=O)OC(C)(C)C)c5)CC[C@]4(C)[C@H]3CC[C@]12C` (some centres undefined), the CC50 with MT4 [1] and in the experiment on CEM-SS was > 125 µM each time. In addition, the EC50 in experiment [3] is > 125 µM.

As to `COc1c(Cl)cc(Cc2cc(C(=CCC[C@H]3CC[C@@]4(C)C(CC[C@H]5[C@@H]6CC[C@H](C(C)CCCC(C)C)[C@@]6(C)CC[C@@H]54)C3)c3cc(Cc4cc(Cl)c(OC)c(C(=O)O)c4)c(OC)c(C(=O)O)c3)cc(C(=O)O)c2OC)cc1C(=O)O` (some centres undefined), the EC50 in experiment [2] turned out to be 2.9 µM; in experiment [3], 12.5 µM. Moreover, the 50% cytotoxic concentration (CC50) in the experiment with MT4 [1] turned out to be 41 µM; in the experiment with CEM-SS it was 50 µM.

Turning to `CC(C)CCCC(C)[C@H]1CC[C@H]2[C@@H]3CCC4C[C@@H](CCC=C(c5cc(Cl)c(O)c(C(=O)N[C@@H](CCC(=O)O)C(=O)O)c5)c5cc(Cl)c(O)c(C(=O)N[C@@H](CCC(=O)O)C(=O)O)c5)CC[C@]4(C)[C@H]3CC[C@]12C` (some centres undefined), the CC50 in the experiment with MT4 [1] is > 125 µM; in the experiment on CEM-SS it was 82 µM. For the same molecule, a half-maximal response in experiment [3] (EC50) required 8.9 µM.

Regarding `CC(C)CCCC(C)[C@H]1CC[C@H]2[C@@H]3CCC4C[C@@H](CCC=C(c5cc(Cl)c(O)c(C(=O)NCC(=O)O)c5)c5cc(Cl)c(O)c(C(=O)NCC(=O)O)c5)CC[C@]4(C)[C@H]3CC[C@]12C` (some centres undefined), the EC50 in experiment [2] turned out to be 3.4 µM; in the experiment on MT4 [4], 57.6 µM. For the same molecule, the CC50 was > 125 µM in the experiment on MT4 [1] and > 200 µM in the experiment with CEM-SS.
